Experimental data as given in ChEMBL document CHEMBL4689842, “EUbOPEN Chemogenomics Library wave 1” (2021).

System: Fibroblast
Test: Multiplex assay against human fibroblast
Format: toxicity, cell-based
Summary of the method: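 Imaging took place on a CQ1 microscope at 37°C and 5% CO2 once compound had been added to live cells stained at seeding with Hoechst33342, BioTracker Green Microtubule Cytoskeleton Dye, MitoTracker Red and Annexin V Alexa Fluor 680. CellPathfinder machine-learning gating classed cells as Hoechst high-intensity objects or normal cells, classed normal cells as having healthy, pyknosed or fragmented nuclei, and classed pyknosed cells as mitotic or apoptotic. Tubulin, mitochondrial-mass and membrane-permeability phenotypes are per cents of the healthy-nucleus cells.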

[1] = 12 h, 1 µM, compound concentration 1 uM, replicate 1
[2] = 12 h, 1 µM, compound concentration 1 uM, replicate 2
[3] = 12 h, 10 µM, compound concentration 10 uM, replicate 1
[4] = 12 h, 10 µM, compound concentration 10 uM, replicate 2
[5] = 24 h, 1 µM, compound concentration 1 uM, replicate 1
[6] = 24 h, 1 µM, compound concentration 1 uM, replicate 2
[7] = 24 h, 10 µM, compound concentration 10 uM, replicate 1
[8] = 24 h, 10 µM, compound concentration 10 uM, replicate 2
[9] = 48 h, 1 µM, compound concentration 1 uM, replicate 1
[10] = 48 h, 1 µM, compound concentration 1 uM, replicate 2
[11] = 48 h, 10 µM, compound concentration 10 uM, replicate 1
[12] = 48 h, 10 µM, compound concentration 10 uM, replicate 2

O=C(Nc1ccc(-n2nc(-c3cccnc3)cc2C(F)(F)F)cn1)c1ccc(-c2ccccc2)c(F)c1 [BI 2049]
Population Apoptotic (%) [1]: 63%
Population Fragmented Nuclei (%) [1]: 29%
Population Healthy Nuclei (%) [1]: 30%
Population Hoechst High Intensity Objects (%) [1]: 10%
Population Membrane Permeable-Phenotype (%) [1]: 32%
Population Mitochondria Different-Phenotype (%) [1]: 8%
Population Mitotic Cells (%) [1]: 36%
Population Normal (%) [1]: 89%
Population Pyknosed Nuclei (%) [1]: 40%
Population Tubulin-Different-Phenotype (%) [1]: 44%
Total Cell Count [1]: 92
Population Apoptotic (%) [2]: 50%
Population Fragmented Nuclei (%) [2]: 4%
Population Healthy Nuclei (%) [2]: 85%
Population Hoechst High Intensity Objects (%) [2]: 8%
Population Membrane Permeable-Phenotype (%) [2]: 3%
Population Mitochondria Different-Phenotype (%) [2]: 7%
Population Mitotic Cells (%) [2]: 50%
Population Normal (%) [2]: 91%
Population Pyknosed Nuclei (%) [2]: 9%
Total Cell Count [2]: 69
Population Apoptotic (%) [3]: 58%
Population Fragmented Nuclei (%) [3]: 11%
Population Healthy Nuclei (%) [3]: 41%
Population Hoechst High Intensity Objects (%) [3]: 9%
Population Membrane Permeable-Phenotype (%) [3]: 22%
Population Mitochondria Different-Phenotype (%) [3]: 22%
Population Mitotic Cells (%) [3]: 41%
Population Normal (%) [3]: 90%
Population Pyknosed Nuclei (%) [3]: 46%
Population Tubulin-Different-Phenotype (%) [3]: 62%
Total Cell Count [3]: 93
Population Apoptotic (%) [4]: 0%
Population Fragmented Nuclei (%) [4]: 18%
Population Healthy Nuclei (%) [4]: 81%
Population Hoechst High Intensity Objects (%) [4]: 6%
Population Membrane Permeable-Phenotype (%) [4]: 4%
Population Mitochondria Different-Phenotype (%) [4]: 12%
Population Mitotic Cells (%) [4]: 0%
Population Normal (%) [4]: 93%
Population Pyknosed Nuclei (%) [4]: 0%
Population Tubulin-Different-Phenotype (%) [4]: 8%
Total Cell Count [4]: 65
Population Apoptotic (%) [5]: 61%
Population Fragmented Nuclei (%) [5]: 32%
Population Healthy Nuclei (%) [5]: 36%
Population Hoechst High Intensity Objects (%) [5]: 14%
Population Membrane Permeable-Phenotype (%) [5]: 32%
Population Mitochondria Different-Phenotype (%) [5]: 12%
Population Mitotic Cells (%) [5]: 38%
Population Normal (%) [5]: 85%
Population Pyknosed Nuclei (%) [5]: 30%
Population Tubulin-Different-Phenotype (%) [5]: 58%
Total Cell Count [5]: 98
Population Apoptotic (%) [6]: 25%
Population Fragmented Nuclei (%) [6]: 7%
Population Healthy Nuclei (%) [6]: 83%
Population Hoechst High Intensity Objects (%) [6]: 7%
Population Membrane Permeable-Phenotype (%) [6]: 4%
Population Mitochondria Different-Phenotype (%) [6]: 9%
Population Mitotic Cells (%) [6]: 75%
Population Normal (%) [6]: 92%
Population Pyknosed Nuclei (%) [6]: 8%
Population Tubulin-Different-Phenotype (%) [6]: 37%
Total Cell Count [6]: 96
Population Apoptotic (%) [7]: 66%
Population Fragmented Nuclei (%) [7]: 24%
Population Healthy Nuclei (%) [7]: 42%
Population Hoechst High Intensity Objects (%) [7]: 8%
Population Membrane Permeable-Phenotype (%) [7]: 12%
Population Mitochondria Different-Phenotype (%) [7]: 17%
Population Mitotic Cells (%) [7]: 33%
Population Normal (%) [7]: 91%
Population Pyknosed Nuclei (%) [7]: 32%
Population Tubulin-Different-Phenotype (%) [7]: 46%
Total Cell Count [7]: 99
Population Apoptotic (%) [8]: 0%
Population Fragmented Nuclei (%) [8]: 11%
Population Healthy Nuclei (%) [8]: 84%
Population Hoechst High Intensity Objects (%) [8]: 3%
Population Membrane Permeable-Phenotype (%) [8]: 4%
Population Mitochondria Different-Phenotype (%) [8]: 13%
Population Mitotic Cells (%) [8]: 100%
Population Normal (%) [8]: 96%
Population Pyknosed Nuclei (%) [8]: 3%
Population Tubulin-Different-Phenotype (%) [8]: 10%
Total Cell Count [8]: 82
Population Apoptotic (%) [9]: 64%
Population Fragmented Nuclei (%) [9]: 26%
Population Healthy Nuclei (%) [9]: 45%
Population Hoechst High Intensity Objects (%) [9]: 9%
Population Membrane Permeable-Phenotype (%) [9]: 40%
Population Mitochondria Different-Phenotype (%) [9]: 2%
Population Mitotic Cells (%) [9]: 36%
Population Normal (%) [9]: 90%
Population Pyknosed Nuclei (%) [9]: 28%
Population Tubulin-Different-Phenotype (%) [9]: 37%
Total Cell Count [9]: 97
Population Apoptotic (%) [10]: 100%
Population Fragmented Nuclei (%) [10]: 25%
Population Healthy Nuclei (%) [10]: 72%
Population Hoechst High Intensity Objects (%) [10]: 16%
Population Membrane Permeable-Phenotype (%) [10]: 17%
Population Mitotic Cells (%) [10]: 0%
Population Normal (%) [10]: 83%
Population Pyknosed Nuclei (%) [10]: 1%
Population Tubulin-Different-Phenotype (%) [10]: 5%
Total Cell Count [10]: 66
Population Apoptotic (%) [11]: 72%
Population Fragmented Nuclei (%) [11]: 30%
Population Healthy Nuclei (%) [11]: 50%
Population Hoechst High Intensity Objects (%) [11]: 15%
Population Membrane Permeable-Phenotype (%) [11]: 35%
Population Mitochondria Different-Phenotype (%) [11]: 14%
Population Mitotic Cells (%) [11]: 27%
Population Normal (%) [11]: 84%
Population Pyknosed Nuclei (%) [11]: 18%
Population Tubulin-Different-Phenotype (%) [11]: 64%
Total Cell Count [11]: 113
Population Apoptotic (%) [12]: 100%
Population Fragmented Nuclei (%) [12]: 14%
Population Healthy Nuclei (%) [12]: 85%
Population Hoechst High Intensity Objects (%) [12]: 9%
Population Membrane Permeable-Phenotype (%) [12]: 15%
Population Mitochondria Different-Phenotype (%) [12]: 1%
Population Mitotic Cells (%) [12]: 0%
Population Normal (%) [12]: 90%
Population Pyknosed Nuclei (%) [12]: 0%
Population Tubulin-Different-Phenotype (%) [12]: 35%
Total Cell Count [12]: 140

Cn1nc(C(F)(F)F)cc1-c1cnc(N2CCc3cc(S(=O)(=O)Nc4c(F)cc(Cl)cc4F)cc(N4CCCC4=O)c32)nc1 [TP-020]
Population Apoptotic (%) [1]: 69%
Population Fragmented Nuclei (%) [1]: 20%
Population Healthy Nuclei (%) [1]: 59%
Population Hoechst High Intensity Objects (%) [1]: 13%
Population Membrane Permeable-Phenotype (%) [1]: 35%
Population Mitochondria Different-Phenotype (%) [1]: 4%
Population Mitotic Cells (%) [1]: 30%
Population Normal (%) [1]: 86%
Population Pyknosed Nuclei (%) [1]: 20%
Population Tubulin-Different-Phenotype (%) [1]: 58%
Total Cell Count [1]: 241
Population Apoptotic (%) [2]: 42%
Population Fragmented Nuclei (%) [2]: 56%
Population Healthy Nuclei (%) [2]: 26%
Population Hoechst High Intensity Objects (%) [2]: 34%
Population Membrane Permeable-Phenotype (%) [2]: 45%
Population Mitochondria Different-Phenotype (%) [2]: 18%
Population Mitotic Cells (%) [2]: 57%
Population Normal (%) [2]: 65%
Population Pyknosed Nuclei (%) [2]: 17%
Population Tubulin-Different-Phenotype (%) [2]: 72%
Total Cell Count [2]: 63
Population Apoptotic (%) [3]: 65%
Population Fragmented Nuclei (%) [3]: 30%
Population Healthy Nuclei (%) [3]: 57%
Population Hoechst High Intensity Objects (%) [3]: 7%
Population Membrane Permeable-Phenotype (%) [3]: 13%
Population Mitochondria Different-Phenotype (%) [3]: 1%
Population Mitotic Cells (%) [3]: 35%
Population Normal (%) [3]: 92%
Population Pyknosed Nuclei (%) [3]: 11%
Population Tubulin-Different-Phenotype (%) [3]: 3%
Total Cell Count [3]: 192
Population Apoptotic (%) [4]: 33%
Population Fragmented Nuclei (%) [4]: 62%
Population Healthy Nuclei (%) [4]: 28%
Population Hoechst High Intensity Objects (%) [4]: 41%
Population Membrane Permeable-Phenotype (%) [4]: 10%
Population Mitochondria Different-Phenotype (%) [4]: 0%
Population Mitotic Cells (%) [4]: 66%
Population Normal (%) [4]: 58%
Population Pyknosed Nuclei (%) [4]: 8%
Population Tubulin-Different-Phenotype (%) [4]: 10%
Total Cell Count [4]: 60
Population Apoptotic (%) [5]: 51%
Population Fragmented Nuclei (%) [5]: 19%
Population Healthy Nuclei (%) [5]: 57%
Population Hoechst High Intensity Objects (%) [5]: 9%
Population Membrane Permeable-Phenotype (%) [5]: 25%
Population Mitochondria Different-Phenotype (%) [5]: 4%
Population Mitotic Cells (%) [5]: 48%
Population Normal (%) [5]: 90%
Population Pyknosed Nuclei (%) [5]: 23%
Population Tubulin-Different-Phenotype (%) [5]: 55%
Total Cell Count [5]: 246
Population Apoptotic (%) [6]: 57%
Population Fragmented Nuclei (%) [6]: 57%
Population Healthy Nuclei (%) [6]: 26%
Population Hoechst High Intensity Objects (%) [6]: 36%
Population Membrane Permeable-Phenotype (%) [6]: 18%
Population Mitochondria Different-Phenotype (%) [6]: 27%
Population Mitotic Cells (%) [6]: 42%
Population Normal (%) [6]: 63%
Population Pyknosed Nuclei (%) [6]: 16%
Population Tubulin-Different-Phenotype (%) [6]: 27%
Total Cell Count [6]: 66
Population Apoptotic (%) [7]: 42%
Population Fragmented Nuclei (%) [7]: 22%
Population Healthy Nuclei (%) [7]: 66%
Population Hoechst High Intensity Objects (%) [7]: 10%
Population Membrane Permeable-Phenotype (%) [7]: 7%
Population Mitochondria Different-Phenotype (%) [7]: 1%
Population Mitotic Cells (%) [7]: 57%
Population Normal (%) [7]: 89%
Population Tubulin-Different-Phenotype (%) [7]: 2%
Total Cell Count [7]: 188
Population Apoptotic (%) [8]: 50%
Population Fragmented Nuclei (%) [8]: 52%
Population Healthy Nuclei (%) [8]: 35%
Population Hoechst High Intensity Objects (%) [8]: 38%
Population Membrane Permeable-Phenotype (%) [8]: 8%
Population Mitochondria Different-Phenotype (%) [8]: 0%
Population Mitotic Cells (%) [8]: 50%
Population Normal (%) [8]: 61%
Population Pyknosed Nuclei (%) [8]: 11%
Population Tubulin-Different-Phenotype (%) [8]: 25%
Total Cell Count [8]: 55
